Experimental data from ChEMBL document CHEMBL2380254, “Optimization of tocotrienols as antiproliferative and antimigratory leads” (Eur J Med Chem, 2013).

What was measured:
Malme-3M = assay: Growth inhibition of human MALME-3M cells assessed as cell growth at 10 uM after 48 hrs by sulforhodamine B assay; type: functional; conditions: read-out: Activity
How it was run: (§1)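 Single-dose NCI-60 screen: adherent cells in RPMI 1640 with 5% FBS were exposed to 10 µM for 48 h at 37 °C after a 24 h preincubation. They were fixed in situ with cold TCA (10% final), stained with 0.4% SRB in 1% acetic acid, solubilized in 10 mM Tris base, and read at 515 nm. Percent growth was taken relative to time-zero and control plates.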

NCI-H322M = assay: Growth inhibition of human NCI-H322M cells after 48 hrs by sulforhodamine B assay; type: functional
How it was run: (§2)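 NCI-60 panel cells grown in RPMI 1640 with 5% FBS and 2 mM L-glutamine, seeded at 5000–40,000 cells/well and preincubated 24 h. Five 10-fold dilutions (0.001–100 µM) from DMSO stocks were added for 48 h at 37 °C. Adherent cells were fixed with cold TCA (10% final) for 60 min at 4 °C, stained with 0.4% SRB, and read at 515 nm. GI50 was set where 100×(T−T0)/(C−T0)=50.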

HOP-62 = assay: Growth inhibition of human HOP62 cells assessed as cell growth at 10 uM after 48 hrs by sulforhodamine B assay; type: functional; conditions: HOP-62, 48 h, read-out: Activity
How it was run: (§3)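 NCI-60 single-dose screen at 10 µM: cells in RPMI 1640 with 5% FBS, preincubated 24 h, then exposed 48 h at 37 °C. TCA fixation (16% final for suspension cells), SRB staining, absorbance 515 nm. Percent growth relative to time-zero and untreated control plates; negative values indicate cell kill.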

IGROV-1 = assay: Growth inhibition of human IGROV1 cells after 48 hrs by sulforhodamine B assay; type: functional; conditions: IGROV-1, 48 h
How it was run: (§4)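 NCI-60 screen: cells in RPMI 1640 with 5% FBS and 2 mM glutamine, 5000–40,000 cells/well, preincubated 24 h. Five concentrations (10-fold dilutions; 100 to 0.001 µM) applied for 48 h at 37 °C. TCA fixation, SRB stain, absorbance at 515 nm. Time-zero plates included; GI50 where 100×(T−T0)/(C−T0)=50.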

HCT-116 = assay: Growth inhibition of human HCT116 cells after 48 hrs by sulforhodamine B assay; type: functional; conditions: HCT-116, 48 h; how it was run: as §4
LOX IMVI = assay: Growth inhibition of human LOXIMVI cells assessed as cell growth at 10 uM after 48 hrs by sulforhodamine B assay; type: functional; conditions: read-out: Activity; how it was run: as §3
OVCAR-4 [1] = assay: Growth inhibition of human OVCAR4 cells assessed as cell growth at 10 uM after 48 hrs by sulforhodamine B assay; type: functional; conditions: OVCAR-4, 48 h, read-out: Activity; how it was run: as §1
OVCAR-4 [2] = assay: Growth inhibition of human OVCAR4 cells after 48 hrs by sulforhodamine B assay; type: functional; conditions: OVCAR-4, 48 h; how it was run: as §2
UACC-257 = assay: Growth inhibition of human UACC257 cells assessed as cell growth at 10 uM after 48 hrs by sulforhodamine B assay; type: functional; conditions: UACC-257, 48 h, read-out: Activity
How it was run: (§5)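 Single-dose NCI-60 test at 10 µM. Cells were grown in RPMI 1640 with 5% FBS and 2 mM L-glutamine, preincubated 24 h, with T0 plates TCA-fixed. Exposure was 48 h at 37 °C, 5% CO2. Cells were fixed with cold TCA (final 10%, 4 °C, 60 min), stained with SRB and read at 515 nm. Percent growth was taken relative to T0 and untreated control; negative values denote cell kill.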

U-251 = assay: Growth inhibition of human U251 cells after 48 hrs by sulforhodamine B assay; type: functional; conditions: U-251, 48 h
How it was run: (§6)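 NCI-60 five-dose screen. Cells were grown in RPMI 1640 with 5% FBS and 2 mM L-glutamine, plated at 5000–40,000 cells/well and incubated 24 h before dosing, with T0 plates TCA-fixed. DMSO stocks were diluted to doses of […] and exposed 48 h at 37 °C, 5% CO2. Cells were fixed with cold TCA (final 10%, 60 min, 4 °C), stained with 0.4% SRB in 1% acetic acid for 10 min, solubilized in 10 mM trizma base and read at 515 nm. GI50 is where 100×(T−T0)/(C−T0)=50.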

MCF7 = assay: Antiproliferative activity against human MCF7 cells by MTT assay; type: functional, cell-based
How it was run: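 Cells plated at 8 × 10^3/well (MDA-MB-231) or 10^4/well (MCF7) in 96-well plates. Compounds fed in media with 5% FBS (MDA-MB-231) or 1% FBS (MCF7). MTT read-out of viable cells.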

HL-60(TB) = assay: Growth inhibition of human HL-60(TB) cells after 48 hrs by sulforhodamine B assay; type: functional; conditions: HL-60, 48 h
How it was run: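 HL-60(TB) cells (suspension) grown in RPMI 1640 with 5% FBS and 2 mM L-glutamine. They were plated and preincubated for 24 h, with T0 plates fixed at that point. Drug was given at five 10-fold dilutions for 48 h at 37 °C. Settled cells were fixed with TCA (16% final), stained with 0.4% SRB in 1% acetic acid and read at 515 nm. GI50 was taken where 100×(T−T0)/(C−T0)=50.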

786-0 = assay: Growth inhibition of human 786-0 cells after 48 hrs by sulforhodamine B assay; type: functional; conditions: 786-0, 48 h; how it was run: as §4
ACHN = assay: Growth inhibition of human ACHN cells after 48 hrs by sulforhodamine B assay; type: functional; how it was run: as §4
SNB-19 [3] = assay: Growth inhibition of human SNB19 cells assessed as cell growth at 10 uM after 48 hrs by sulforhodamine B assay; type: functional; conditions: SNB-19, 48 h, read-out: Activity; how it was run: as §5
SK-MEL-5 = assay: Growth inhibition of human SK-MEL-5 cells assessed as cell growth at 10 uM after 48 hrs by sulforhodamine B assay; type: functional; conditions: SK-MEL-5, 48 h, read-out: Activity; how it was run: as §1
SF-268 = assay: Growth inhibition of human SF268 cells after 48 hrs by sulforhodamine B assay; type: functional; conditions: SF-268, 48 h; how it was run: as §2
RXF 393 = assay: Growth inhibition of human RXF393 cells after 48 hrs by sulforhodamine B assay; type: functional; conditions: RXF 393, 48 h; how it was run: as §2
[4] = Growth inhibition of human NCI-ADR-RES cells assessed as cell growth at 10 uM after 48 hrs by sulforhodamine B assay; type: functional; conditions: read-out: Activity; how it was run: as §1
[5] = Growth inhibition of human Hs 578T cells assessed as cell growth at 10 uM after 48 hrs by sulforhodamine B assay; type: functional; conditions: read-out: Activity; how it was run: as §3
DU-145 = assay: Growth inhibition of human DU145 cells after 48 hrs by sulforhodamine B assay; type: functional; conditions: DU-145, 48 h; how it was run: as §4
CAKI-1 = assay: Growth inhibition of human CAKI-1 cells assessed as cell growth at 10 uM after 48 hrs by sulforhodamine B assay; type: functional; conditions: CAKI-1, 48 h, read-out: Activity; how it was run: as §3
SNB-19 [6] = assay: Growth inhibition of human SNB19 cells after 48 hrs by sulforhodamine B assay; type: functional; conditions: SNB-19, 48 h; how it was run: as §6
SF-539 = assay: Growth inhibition of human SF539 cells assessed as cell growth at 10 uM after 48 hrs by sulforhodamine B assay; type: functional; conditions: SF-539, 48 h, read-out: Activity; how it was run: as §1

Compound | growth at 10 µM (Malme-3M) [%] | GI50 (NCI-H322M) [nM] | growth at 10 µM (HOP-62) [%] | GI50 (IGROV-1) [nM] | GI50 (HCT-116) [nM] | growth at 10 µM (LOX IMVI) [%] | growth at 10 µM (OVCAR-4 [1]) [%] | GI50 (OVCAR-4 [2]) [nM] | growth at 10 µM (UACC-257) [%] | GI50 (U-251) [nM] | GI50 (HL-60(TB)) [nM] | GI50 (786-0) [nM] | GI50 (ACHN) [nM] | growth at 10 µM (SNB-19 [3]) [%] | growth at 10 µM (SK-MEL-5) [%] | GI50 (SF-268) [nM] | GI50 (RXF 393) [nM] | growth at 10 µM [4] [%] | GI50 (DU-145) [nM] | growth at 10 µM (CAKI-1) [%] | also measured
CC(C)=CCC/C(C)=C/CC/C(C)=C/CC[C@]1(C)CCc2c3c(c(C)c(C)c2O1)OCN(CCCCCO)C3 | 106 | 6350 | 114 | 6180 | 5250 | 40.2 | 93.1 | 5680 | 110 | 5710 | 6260 | 6470 | 5740 | 86.5 | 108 | 7130 | 1940 | 82.5 | 6280 | 70 | IC50 (MCF7): > 20000 nM; growth at 10 µM [5]: 97.3%; GI50 (SNB-19 [6]): 5990 nM; growth at 10 µM (SF-539): 106%
CC(C)=CCC/C(C)=C/CC/C(C)=C/CC[C@]1(C)CCc2c3c(cc(C)c2O1)OCN(CCCCO)C3 | 51.2 | 17200 | -84.5 | 14800 | 16000 | 100 | -94.8 | 16400 | 98.1 | 6640 | 18800 | 15500 | 16300 | -28.3 | 37.1 | 17700 | 4680 | -68.8 | 16700 | 34 | IC50 (MCF7): 16300 nM; growth at 10 µM [5]: 44.8%; GI50 (SNB-19 [6]): 16000 nM; growth at 10 µM (SF-539): 27.4%
CC(C)=CCC/C(C)=C/CC/C(C)=C/CC[C@]1(C)CCc2c3c(cc(C)c2O1)OCN(CCCCCCCCO)C3 | -56.5 | 5130 | -99 | 1340 | 597 | -86.9 | -98.9 | 585 | 99 | 544 | 1030 | 2710 | 2160 | -74.6 | 19.1 | 4140 | 551 | 18.7 | 1080 | -79.7 | IC50 (MCF7): > 20000 nM; growth at 10 µM [5]: 12%; GI50 (SNB-19 [6]): 1360 nM; growth at 10 µM (SF-539): -94.4%
CC(C)=CCC/C(C)=C/CC/C(C)=C/CC[C@]1(C)CCc2c3c(cc(C)c2O1)OCN(C1CCN(Cc2ccccc2)CC1)C3 | 122 | 1850 | 111 | 1560 | 576 | -47.4 | 59 | 1540 | 93 | 1510 | 349 | 1520 | 1880 | 68.2 | 110 | 1670 | 1220 | 62.9 | 1890 | 75.3 | growth at 10 µM [5]: -6.43%; GI50 (SNB-19 [6]): 1610 nM; growth at 10 µM (SF-539): 80.6%
COc1ccc(CCN2COc3cc(C)c4c(c3C2)CC[C@@](C)(CC/C=C(\C)CC/C=C(\C)CCC=C(C)C)O4)cc1OC | 72.9 | 2710 | -34.3 | 2080 | 1760 | -77.7 | 40.1 | 1630 | 71.8 | 1670 | 1900 | 1780 | 1750 | 80.5 | 90 | 2130 | 1360 | 49.1 | 1940 | 79.8 | GI50 (SNB-19 [6]): 1660 nM; growth at 10 µM (SF-539): 88.8%
